This assay has as its target T1, hCCK2R (Homo sapiens, UniProt P32239).
T1 sequence (P32239 1-447): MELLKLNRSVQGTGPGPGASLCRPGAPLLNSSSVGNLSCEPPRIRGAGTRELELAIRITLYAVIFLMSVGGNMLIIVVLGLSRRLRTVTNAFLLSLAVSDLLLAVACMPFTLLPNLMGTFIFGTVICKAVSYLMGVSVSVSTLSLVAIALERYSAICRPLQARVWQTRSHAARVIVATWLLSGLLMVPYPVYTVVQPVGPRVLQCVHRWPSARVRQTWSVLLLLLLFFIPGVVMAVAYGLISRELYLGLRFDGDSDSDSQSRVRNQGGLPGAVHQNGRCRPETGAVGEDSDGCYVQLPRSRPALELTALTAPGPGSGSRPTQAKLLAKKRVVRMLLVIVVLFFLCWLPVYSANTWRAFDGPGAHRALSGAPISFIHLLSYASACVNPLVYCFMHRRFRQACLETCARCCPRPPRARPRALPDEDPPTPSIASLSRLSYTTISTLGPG
In words: Competitive binding assay. The note with it: against probe 3 (15 nM); concentration range 10^-5 to 10^-12 M. The essentials:
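HEK-293 cells engineered to overexpress hCCK2R and hMC4R, kept in selective medium and seeded at 240,000 cells/well in six-well plates (~1 × 10^6 cells at 90% confluence). Medium replaced with test compound (10^-5 to 10^-12 M, twelve levels) plus 15 nM Eu-labelled CCK4 probe in binding buffer for 1 h, 37 °C, CO₂. Cells pelleted and washed three times in basic buffer. DELFIA enhancement for 1 h, 37 °C. Supernatant read by TRF. Ki reported with SEM.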

Entries after “also recorded” stand apart in the source; their conditions may differ.

Consider `NC(=O)[C@H](CO)NC(=O)CCCCCn1cc(COc2cc(OCc3cn(CCCCCC(=O)N[C@@H](CO)C(N)=O)nn3)cc(OCc3cn(CCCCCC(=O)N[C@@H](CO)C(N)=O)nn3)c2)nn1` [Compound 16], for which the “Competitive inhibition of probe 3 binding (in words)” value is “not competitive inhibitors; also recorded: did not interfere with the binding and uptake of probe 3”.

As for `NC(=O)[C@H](CO)NC(=O)CCCCCn1cc(CN(Cc2cn(CCCCCC(=O)N[C@@H](CO)C(N)=O)nn2)Cc2cn(CCCCCC(=O)N[C@@H](CO)C(N)=O)nn2)nn1` [Compound 15], the “Competitive inhibition of probe 3 binding (in words)” value was “not competitive inhibitors; also recorded: did not interfere with the binding and uptake of probe 3”.

Values taken from article PMC4380538 (Bioorganic & medicinal chemistry, 2015).
